Experimental data as given in ChEMBL document CHEMBL1145938, “Synthesis and structure-activity relationship of aminobenzophenones. A novel class of p38 MAP kinase inhibitors with high antiinflammatory activity” (J Med Chem, 2003).
pIC50: −log10 of the molar value.

Columns and labels:
[1] = biological target: T1, Mitogen-activated protein kinase 14 (Homo sapiens, UniProt Q16539); experiment: In vitro inhibitory activity determined against human mitogen-activated protein kinase p38 alpha
MAP kinase p38 [2] = biological target: T2, MAP kinase p38 (Homo sapiens, UniProt O15264+Q15759+Q16539+P53778); experiment: In vitro inhibition of IL1-beta release from LPS stimulated human peripheral blood mononuclear cells.; assay type: functional
How it was run: (§1)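 Human PBMC from buffy coats (Lymphoprep), 5×10^5 cells/mL in RPMI1640 with 2% FCS, glutamine, penicillin/streptomycin; 30 min preincubation with compound, then LPS stimulation, 18 h at 37 °C, 5% CO2.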

MAP kinase p38 [3] = biological target: T2, MAP kinase p38; experiment: In vitro inhibition of TNF-alpha release from LPS stimulated human peripheral blood mononuclear cells.; assay type: functional; how it was run: as §1
[4] = biological target: Mitogen-activated protein kinase; ERK1/ERK2 (Homo sapiens) (UniProt P27361+P28482); experiment: Inhibition of Mitogen-activated protein kinase 3/Mitogen-activated protein kinase 1 (ERK) at 10 uM; assay type: protein assay
Chain of Mitogen-activated protein kinase; ERK1/ERK2 (Homo sapiens) (P27361 whole entry, looked up): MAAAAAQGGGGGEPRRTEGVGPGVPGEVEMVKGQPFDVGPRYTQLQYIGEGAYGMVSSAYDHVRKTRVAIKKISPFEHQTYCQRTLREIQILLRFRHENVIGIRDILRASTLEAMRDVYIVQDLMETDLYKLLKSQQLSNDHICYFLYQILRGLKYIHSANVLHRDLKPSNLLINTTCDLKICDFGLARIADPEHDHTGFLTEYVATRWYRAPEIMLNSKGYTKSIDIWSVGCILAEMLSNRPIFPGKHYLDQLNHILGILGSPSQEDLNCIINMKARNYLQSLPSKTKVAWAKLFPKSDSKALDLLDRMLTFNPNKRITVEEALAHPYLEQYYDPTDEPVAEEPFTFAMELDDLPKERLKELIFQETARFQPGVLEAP
Chain of Mitogen-activated protein kinase; ERK1/ERK2 (Homo sapiens) (P28482 whole entry, looked up): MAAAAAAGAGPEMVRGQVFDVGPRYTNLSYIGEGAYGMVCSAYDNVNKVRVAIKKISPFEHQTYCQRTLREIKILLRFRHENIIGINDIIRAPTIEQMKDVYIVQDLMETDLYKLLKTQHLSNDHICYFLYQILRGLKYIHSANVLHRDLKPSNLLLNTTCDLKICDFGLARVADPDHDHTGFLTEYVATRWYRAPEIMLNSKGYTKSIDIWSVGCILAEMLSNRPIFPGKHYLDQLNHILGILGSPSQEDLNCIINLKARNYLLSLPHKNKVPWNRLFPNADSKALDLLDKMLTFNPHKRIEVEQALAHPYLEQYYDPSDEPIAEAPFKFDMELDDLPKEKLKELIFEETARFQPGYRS
How it was run: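 MCF-7 cells stimulated with EGF; ERK1/2 activity measured with a modified cell-signalling ERK1/2 kinase kit in presence of compound.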

[5] = biological target: T1, Mitogen-activated protein kinase 14; experiment: Inhibition of Mitogen-activated protein kinase p38 alpha at 1 uM
How it was run: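 FLAG-tagged p38α cDNA was transfected into COS-1 cells. Kinase activity of the expressed isoform was measured with compound at 1 μM.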

[6] = biological target: Mitogen-activated protein kinase 11 (Homo sapiens) (UniProt Q15759); experiment: Inhibition of Mitogen-activated protein kinase p38 beta at 1 uM
Chain of Mitogen-activated protein kinase 11 (Homo sapiens) (Q15759 whole entry, canonical isoform): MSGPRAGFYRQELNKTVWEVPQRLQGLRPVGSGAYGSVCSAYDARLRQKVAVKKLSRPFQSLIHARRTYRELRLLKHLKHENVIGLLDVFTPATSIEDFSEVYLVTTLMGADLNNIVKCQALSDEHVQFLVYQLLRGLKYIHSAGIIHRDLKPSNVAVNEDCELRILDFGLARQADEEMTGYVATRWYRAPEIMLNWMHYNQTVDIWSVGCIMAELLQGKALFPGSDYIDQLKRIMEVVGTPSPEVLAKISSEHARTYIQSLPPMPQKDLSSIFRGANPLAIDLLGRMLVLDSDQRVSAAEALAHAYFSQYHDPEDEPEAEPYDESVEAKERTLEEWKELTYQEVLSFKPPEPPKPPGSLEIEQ
How it was run: (§2)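 FLAG-tagged p38 isoform cDNA (β2, γ or δ) transfected into COS-1 cells; kinase activity of the expressed isoform measured with compound at 1 μM.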

[7] = biological target: T3, Mitogen-activated protein kinase 13 (Homo sapiens) (UniProt O15264); experiment: Inhibition of Mitogen-activated protein kinase p38 delta at 1 uM; how it was run: as §2
T3 sequence (whole entry): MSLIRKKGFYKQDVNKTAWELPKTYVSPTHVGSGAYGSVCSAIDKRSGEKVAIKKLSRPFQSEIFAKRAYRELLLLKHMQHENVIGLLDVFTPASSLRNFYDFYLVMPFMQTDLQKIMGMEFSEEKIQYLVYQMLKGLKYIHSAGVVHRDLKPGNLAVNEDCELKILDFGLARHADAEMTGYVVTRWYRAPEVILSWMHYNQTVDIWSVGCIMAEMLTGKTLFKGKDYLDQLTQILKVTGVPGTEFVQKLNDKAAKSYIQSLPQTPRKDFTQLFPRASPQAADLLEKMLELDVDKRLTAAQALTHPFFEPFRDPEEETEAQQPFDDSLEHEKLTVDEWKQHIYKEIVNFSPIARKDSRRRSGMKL

[8] = biological target: T4, Mitogen-activated protein kinase 12 (Homo sapiens) (UniProt P53778); experiment: Inhibition of Mitogen-activated protein kinase p38 gamma at 1 uM; how it was run: as §2
T4 sequence (whole entry): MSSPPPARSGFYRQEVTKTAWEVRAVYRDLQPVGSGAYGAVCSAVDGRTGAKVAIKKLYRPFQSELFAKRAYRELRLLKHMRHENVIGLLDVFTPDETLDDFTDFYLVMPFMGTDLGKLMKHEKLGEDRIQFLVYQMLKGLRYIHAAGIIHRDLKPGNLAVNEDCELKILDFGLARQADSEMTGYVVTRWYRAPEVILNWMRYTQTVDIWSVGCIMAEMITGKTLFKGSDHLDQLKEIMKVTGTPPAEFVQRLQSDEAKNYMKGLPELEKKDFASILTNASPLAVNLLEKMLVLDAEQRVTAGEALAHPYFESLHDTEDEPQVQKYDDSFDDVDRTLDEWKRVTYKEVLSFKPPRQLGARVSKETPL

Homo sapiens [9] = species on record: Homo sapiens; experiment: In vitro inhibition of gamma-interferon release by human […]; assay type: functional
How it was run: (§3)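 Human PBMC were isolated from buffy coats and diluted 1:1 in saline. Cells were held at 5×10^5 cells/mL in RPMI1640 with 2 mM glutamine and penicillin/streptomycin, then preincubated 30 min with compound. IL-12: 2% FCS, IFN-γ 95 ng/mL for 18 h, then LPS for 24 h. IL-2 and IFN-γ: 10% FCS, phytohemagglutinin for 48 h. Supernatant cytokine measured by sandwich ELISA.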

Homo sapiens [10] = species on record: Homo sapiens; experiment: In vitro inhibition of cytokine IL-12 release by human […]; assay type: functional; how it was run: as §3
Homo sapiens [11] = species on record: Homo sapiens; experiment: In vitro inhibition of cytokine IL-2 release by human […]; assay type: functional; how it was run: as §3
[12] = biological target: Mitogen-activated protein kinase 8 (Homo sapiens) (UniProt P45983); experiment: Inhibition of c-Jun N-terminal kinase 1 at 10 uM
Chain of Mitogen-activated protein kinase 8 (Homo sapiens) (P45983 whole entry): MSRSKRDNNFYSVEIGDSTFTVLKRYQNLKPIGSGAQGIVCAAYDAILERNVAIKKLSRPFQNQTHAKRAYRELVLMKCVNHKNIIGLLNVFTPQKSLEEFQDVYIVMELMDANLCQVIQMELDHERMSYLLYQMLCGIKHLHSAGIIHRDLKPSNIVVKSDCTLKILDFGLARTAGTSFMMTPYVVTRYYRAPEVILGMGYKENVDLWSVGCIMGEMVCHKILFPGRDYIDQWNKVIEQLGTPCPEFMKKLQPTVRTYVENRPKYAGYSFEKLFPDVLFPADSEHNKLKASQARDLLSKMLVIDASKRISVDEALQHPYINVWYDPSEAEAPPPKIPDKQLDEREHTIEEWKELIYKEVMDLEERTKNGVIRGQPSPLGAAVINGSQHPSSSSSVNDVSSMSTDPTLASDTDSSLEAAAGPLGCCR
How it was run: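 JNK1 activity from UV-stimulated MCF-7 cells, measured with a JNK1 kinase kit in presence of compound.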

Mus musculus [13] = species on record: Mus musculus; experiment: Inhibition of ear swelling in oxazolone-induced murine allergic contact dermatitis at 0.5 mg/ear at 24 hr; assay type: functional
How it was run: (§4)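 Groups of six female inbred BALB/cABOM mice (18–21 g) were sensitized with oxazolone on the clipped abdomen 7 days before right-ear challenge. Compound in acetone (20 μL) or vehicle was applied once, 30 min after challenge. Ear swelling (right minus left ear thickness) was read at 24, 48 and 72 h. Values are mean % inhibition ± SEM of four or five experiments.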

Mus musculus [14] = experiment: Inhibition of ear swelling induced by 12-O-tetradecanoylphorbol-13-acetate (TPA) in murine chronic irritative contact dermatitis model at 0.5 mg/ear (in vivo); assay type: functional
How it was run: (§5)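 Murine TPA-induced chronic irritative ear dermatitis, with compound given topically per ear. Ear swelling and ear weight were determined 5 h after the last application. Values are mean % inhibition ± SEM of three to five experiments.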

Mus musculus [15] = species on record: Mus musculus; experiment: Inhibition of ear swelling induced by oxazolone induced murine allergic contact dermatitis model at 0.5 mg/ear at 72 hr; assay type: functional; how it was run: as §4
Mus musculus [16] = experiment: Inhibition of ear weight induced by 12-O-tetradecanoylphorbol-13-acetate (TPA) in murine chronic irritative contact dermatitis model at 0.5 mg/ear (in vivo); assay type: functional; how it was run: as §5
[17] = biological target: T5, Myeloperoxidase (Mus musculus) (UniProt P11247); experiment: Inhibition of myeloperoxidase (MPO) activity induced by TPA in murine chronic irritative contact dermatitis model at 0.5 mg/ear (in vivo); assay type: organism-based
T5 sequence (whole entry): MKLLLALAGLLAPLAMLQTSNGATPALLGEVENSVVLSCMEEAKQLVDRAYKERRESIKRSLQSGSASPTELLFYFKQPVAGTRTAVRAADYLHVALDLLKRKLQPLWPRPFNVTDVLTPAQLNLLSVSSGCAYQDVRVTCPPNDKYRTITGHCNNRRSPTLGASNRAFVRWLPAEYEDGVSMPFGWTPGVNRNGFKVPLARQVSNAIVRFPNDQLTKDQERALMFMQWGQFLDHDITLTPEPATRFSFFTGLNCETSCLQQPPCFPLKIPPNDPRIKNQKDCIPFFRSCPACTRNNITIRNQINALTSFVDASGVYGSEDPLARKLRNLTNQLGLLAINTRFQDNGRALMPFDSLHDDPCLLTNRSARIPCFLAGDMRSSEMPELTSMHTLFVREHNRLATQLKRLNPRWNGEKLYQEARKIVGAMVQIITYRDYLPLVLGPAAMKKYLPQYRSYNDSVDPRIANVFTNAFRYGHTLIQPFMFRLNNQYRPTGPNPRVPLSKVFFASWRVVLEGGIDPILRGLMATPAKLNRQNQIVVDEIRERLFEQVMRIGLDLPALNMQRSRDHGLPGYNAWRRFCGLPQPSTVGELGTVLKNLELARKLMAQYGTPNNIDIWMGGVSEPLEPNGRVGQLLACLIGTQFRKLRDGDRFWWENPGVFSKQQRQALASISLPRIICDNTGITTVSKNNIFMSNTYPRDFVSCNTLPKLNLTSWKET

MAP kinase p38 [18] = biological target: T2, MAP kinase p38; experiment: In vitro inhibition of cytokine IL-6 release by human […]; assay type: functional
How it was run: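 PBMC isolated from buffy coats, 5×10^5 cells/mL in RPMI1640 plus 2% FCS, glutamine and antibiotics. Compound added 30 min before LPS; culture 6 h. Supernatant IL-6 or IL-8 quantified by ELISA kits.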

MAP kinase p38 [19] = biological target: T2, MAP kinase p38; experiment: In vitro inhibition of cytokine IL-10 release by human […]; assay type: functional
How it was run: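 Buffy-coat PBMC at 5×10^5 cells/mL in RPMI1640 with 10% FCS, glutamine, antibiotics; 30 min compound preincubation, then phytohemagglutinin stimulation and 48 h incubation.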

MAP kinase p38 [20] = biological target: T2, MAP kinase p38; experiment: In vitro inhibition of cytokine IL-8 release by human peripheral blood mononuclear cells
Mus musculus [21] = experiment: Inhibition of ear swelling induced by oxazolone in murine allergic contact dermatitis model at 0.5 mg/ear at 48 hr (in vivo)
[22] = biological target: T5, Myeloperoxidase (Mus musculus); experiment: Inhibition of myeloperoxidase (MPO) activity induced by oxazolone in murine allergic contact dermatitis model at 0.5 mg/ear at 72 hr

T1 sequence (Q16539 whole entry): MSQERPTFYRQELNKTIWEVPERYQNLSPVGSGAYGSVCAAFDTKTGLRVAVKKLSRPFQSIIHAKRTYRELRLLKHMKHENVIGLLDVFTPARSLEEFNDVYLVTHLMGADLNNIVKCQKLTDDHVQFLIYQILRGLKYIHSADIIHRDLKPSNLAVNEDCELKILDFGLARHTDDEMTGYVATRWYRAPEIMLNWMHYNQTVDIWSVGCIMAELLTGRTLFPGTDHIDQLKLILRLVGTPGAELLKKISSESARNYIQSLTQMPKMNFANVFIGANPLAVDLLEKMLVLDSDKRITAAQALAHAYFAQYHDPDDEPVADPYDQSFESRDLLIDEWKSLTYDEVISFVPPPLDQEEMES

SMILES	pIC50 [1]	IC50 (MAP kinase p38 [2])	IC50 (MAP kinase p38 [3])	further results
Nc1ccccc1Nc1ccc(C(=O)c2ccccc2Br)cc1	7.27	45 nM	34 nM	–
Nc1ccccc1Nc1ccc(C(=O)c2ccccc2)c(Cl)c1	6.86	437 nM	214 nM	–
Cc1ccccc1C(=O)c1ccc(N(C)c2ccccc2N)cc1Cl	7.00	70 nM	44 nM	–
Cc1ccccc1C(=O)c1ccc(Nc2ccccc2)cc1Cl	8.15	119 nM	24 nM	–
Cc1ccccc1C(=O)c1ccc(Nc2ccccc2N)cc1	7.54	67 nM	47 nM	–
COc1ccccc1C(=O)c1ccc(Nc2ccccc2N)cc1Cl	8.30	28 nM	20 nM	–
Fc1ccc(-c2ncn(C3CCNCC3)c2-c2ccncc2)cc1 [VK-19911]	–	–	–	inhibition [4]: 0%; inhibition [5]: 73%; inhibition [6]: 59%; inhibition [7]: 8%; inhibition [8]: 0%; pIC50 (Homo sapiens [9]): < 6.00; pIC50 (Homo sapiens [10]): < 6.00; pIC50 (Homo sapiens [11]): < 6.00; inhibition [12]: 9%
Cc1cccc(C(=O)c2ccc(Nc3ccccc3N)cc2)c1	6.24	580 nM	467 nM	–
O=C(c1ccccc1)c1ccc(Nc2ccccc2)cc1	6.71	175 nM	1349 nM	–
C=C(c1ccccc1C)c1ccc(Nc2ccccc2N)cc1Cl	5.81	> 5000 nM	> 10000 nM	–
Cc1ccccc1C(=O)c1ccc(Nc2ccccc2N)cc1C	7.89	22 nM	8 nM	–
Cc1cc(C(=O)c2ccccc2C)ccc1Nc1ccccc1N	6.84	343 nM	127 nM	–
Nc1ccccc1Nc1ccc(C(=O)c2ccccc2-c2ccccc2)cc1	6.09	483 nM	444 nM	–
Cc1ccccc1Nc1ccc(C(=O)c2ccccc2C)c(Cl)c1	7.92	26 nM	14 nM	–
Nc1ccccc1Nc1ccc(C(=O)c2ccccc2)cc1	6.84	226 nM	159 nM	–
CCNC(=O)Nc1ccccc1Nc1ccc(C(=O)c2ccccc2C)c(Cl)c1	7.68	9 nM	3 nM	–
CCOC(=O)Nc1ccccc1Nc1ccc(C(=O)c2ccccc2C)c(Cl)c1	7.38	16 nM	6 nM	–
Cc1ccccc1C(=O)c1ccc(Nc2ccccc2[N+](=O)[O-])cc1Cl	6.36	427 nM	382 nM	–
CC(=O)Nc1ccccc1Nc1ccc(C(=O)c2ccccc2C)c(Cl)c1	7.20	21 nM	10 nM	–
Cc1cc(F)ccc1Nc1ccc(C(=O)c2ccccc2C)c(Cl)c1	8.40	17 nM	4 nM	inhibition [4]: 0%; inhibition [5]: 88%; inhibition [6]: 92%; inhibition [7]: 4%; inhibition [8]: 5%; Inhibition (Mus musculus [13]): 40%; Inhibition (Mus musculus [14]): 26%; Inhibition (Mus musculus [15]): 54%; Inhibition (Mus musculus [16]): 26%; inhibition [17]: 60%; pIC50 (Homo sapiens [9]): < 6.00; pIC50 (Homo sapiens [10]): < 6.00; pIC50 (Homo sapiens [11]): < 6.00; IC50 (MAP kinase p38 [18]): 35 nM; inhibition [12]: 0%; IC50 (MAP kinase p38 [19]): 51 nM; IC50 (MAP kinase p38 [20]): 79 nM; Inhibition (Mus musculus [21]): 46%; inhibition [22]: 57%
Cc1ccccc1Cc1ccc(Nc2ccc(F)cc2N)cc1Cl	< 4.00	> 10000 nM	> 10000 nM	–
